Reference: ChEMBL document CHEMBL1145138, “Design and synthesis of 4-azaindoles as inhibitors of p38 MAP kinase” (J Med Chem, 2003)

How the values were obtained:
[1] = target: Mitogen-activated protein kinase 14 (Rattus norvegicus) (UniProt P70618); assay: In vivo percent inhibition of LPS stimulated TNF alpha synthesis in rat at a concentration of 30 mg/kg; format: functional, organism-based; set-up: dose 30 mg/kg
How it was run: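 Female Wistar/Han rats, 8 per group, were dosed orally at −30 min with compound in CMC vehicle (0.9% NaCl, 0.5% Na-CMC, 0.4% polysorbate 80, 0.9% benzyl alcohol) or with vehicle alone. LPS 50 μg/kg was given ip at 0 h. At 1.5 h, blood was taken by cardiocentesis after CO₂ euthanasia, and serum TNFα was measured by ELISA against vehicle controls.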

[2] = target: Mitogen-activated protein kinase 14 (Homo sapiens, UniProt Q16539); assay: In vitro inhibitory concentration against Mitogen-activated protein kinase p38 alpha
Sequence of Mitogen-activated protein kinase 14 (Q16539 whole entry): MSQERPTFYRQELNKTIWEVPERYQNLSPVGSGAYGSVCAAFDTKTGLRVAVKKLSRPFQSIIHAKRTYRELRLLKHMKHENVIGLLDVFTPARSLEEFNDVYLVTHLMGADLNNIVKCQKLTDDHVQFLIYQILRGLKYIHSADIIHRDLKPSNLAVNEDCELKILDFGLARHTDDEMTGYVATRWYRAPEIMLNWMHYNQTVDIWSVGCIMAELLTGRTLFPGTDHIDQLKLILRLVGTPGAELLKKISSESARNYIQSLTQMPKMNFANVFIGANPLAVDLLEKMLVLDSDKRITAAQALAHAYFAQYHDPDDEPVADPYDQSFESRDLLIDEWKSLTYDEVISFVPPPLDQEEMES

[3] = AUC at a dose of 10 mg/Kg administered to female hanover-wistar rat intravenously; format: ADME, organism-based; conditions: plasma, iv
How it was run: (§1)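 Female Wistar/Han rats weighing 180–220 g, 3 per dose regime, received a single 10 mg/kg IV bolus in 50% cyclodextran/water. Blood was drawn under CO₂:O₂ (60:40) via orbital sinus or cardiac puncture at 1, 3, 6, 8 and 24 h. Plasma was protein-precipitated with acetonitrile, diluted in 50 mM formate buffer and quantified by LC/MS.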

[4] = C max at a dose of 10 mg/Kg administered to female hanover-wistar rat intravenously; format: ADME, organism-based; set-up: dose 10 mg/Kg, route intravenous; conditions: in vivo, iv; how it was run: as §1
[5] = C max at a dose of 10 mg/Kg administered to female hanover-wistar rat per orally; format: ADME, organism-based; set-up: dose 10 mg/Kg, route oral; conditions: in vivo, po
How it was run: (§2)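 Female Wistar/Han rats (180–220 g, n=3 per regime) received a single 10 mg/kg oral suspension in 0.9% NaCl, 0.5% Na-CMC, 0.4% polysorbate 80 and 0.9% benzyl alcohol. Blood was taken at 1, 3, 6, 8 and 24 h by orbital sinus or cardiac puncture. Plasma drug was measured by LC/MS after acetonitrile precipitation; the comparison arm was a 10 mg/kg IV bolus.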

[6] = T max at a dose of 10 mg/Kg administered to female hanover-wistar rat per orally; format: ADME, organism-based; conditions: in vivo, po; how it was run: as §2
[7] = Bioavailability at a dose of 10 mg/Kg administered to female hanover-wistar rat per orally; format: ADME, organism-based; conditions: in vivo, po; how it was run: as §2
Rattus norvegicus = assay: AUC at a dose of 10 mg/Kg administered to female hanover-wistar rat per orally; format: ADME, organism-based, Plasma; conditions: in vivo, po; how it was run: as §2
[8] = CL at a dose of 10 mg/Kg administered to female hanover-wistar rat intravenously; format: ADME, organism-based; conditions: in vivo, iv; how it was run: as §1
[9] = T 1/2 at a dose of 10 mg/Kg administered to female hanover-wistar rat per orally; format: ADME, organism-based; conditions: in vivo, po; how it was run: as §2
[10] = T 1/2 at a dose of 10 mg/Kg administered to female hanover-wistar rat intravenously; format: ADME, organism-based; conditions: in vivo, iv; how it was run: as §1

Sequence of Mitogen-activated protein kinase 14 (Rattus norvegicus) (P70618 whole entry): as the sequence (Q16539 whole entry) above, with I17V, L48H, T263A, D321E, L332F counted along it

SMILES | inhibition [1] | IC50 [2] | further results
Fc1ccc(-c2c(-c3ccncc3)oc3cccnc23)cc1 | 44% |  | 
Nc1ncnc2c1cc(-c1ccncc1)n2-c1ccc(F)cc1 |  | 3300 nM | 
Fc1ccc(-c2c(-c3ccncc3)n(CCN3CCCCC3)c3cccnc23)cc1 | 75% | 1970 nM | 
Fc1ccc(-c2c(-c3ccncc3)n(CCN3CCCC3)c3cccnc23)cc1 | 86% | 217 nM | 
OCCn1c(-c2ccncc2)c(-c2ccc(F)cc2)c2ncccc21 |  | 172 nM | 

Continued by falling IC50 [2], values first:

inhibition [1] | IC50 [2] | SMILES | further results
98% | 53 nM | Fc1ccc(-c2c(-c3ccncc3)[nH]c3nccnc23)cc1 | 
 | 21 nM | COCCn1c(-c2ccncc2)c(-c2ccc(F)cc2)c2ncccc21 | 
69% | 5 nM | OCCCCNc1cc(-c2[nH]c3cccnc3c2-c2ccc(F)cc2)ccn1 | 
88% | 3 nM | OCCNc1cc(-c2[nH]c3cccnc3c2-c2ccc(F)cc2)ccn1 | 
76% | 1 nM | C[C@@H](O)CNc1cc(-c2[nH]c3cccnc3c2-c2ccc(F)cc2)ccn1 | AUC [3]: 27.5 µM·h; Cmax [4]: 8.8 µM; Cmax [5]: 2.8 µM; Tmax [6]: 1 h; bioavailability [7]: 30.5%; AUC (Rattus norvegicus): 8.4 µM·h; clearance [8]: 16.7 mL/min/kg; half-life [9]: 1.5 h; half-life [10]: 2.9 h
